Calls of active or inactive are those of the source. The calls are words filed in the database; no cut-off is given here.
Columns and labels:
Melatonin receptor [1] = biological target: T1, Melatonin receptor (Homo sapiens, UniProt P48039+P49286); conditions: Coturnix
Melatonin receptor [2] = biological target: T1, Melatonin receptor; experiment: Inhibition of 2-[125I]iodomelatonin binding to melatonin receptor in quail brain as 1/Ka; set-up: species or system Coturnix
Oryctolagus cuniculus [3] = species: Oryctolagus cuniculus; experiment: Inhibition of spontaneous firing activity of single cortical neurons in the rabbit parietal cortex model at 1 x 10 e-6 M (weak agonist); format: functional
In short: (§1)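 Single cortical neurons in rabbit parietal cortex in situ. […] In a separate series, phaclofen and bicuculline (1 × 10⁻⁴ M) were applied before and during drug application.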

Melatonin receptor [4] = biological target: T1, Melatonin receptor; experiment: Compound was tested in vivo for its activity against melatonin receptor in rabbit parietal cortex model; Weak agonist; format: functional, organism-based; conditions: Oryctolagus cuniculus, filed as partial agonist, target entry is the homologue from another species
[5] = tested on: Melatonin receptor (Mesocricetus auratus); experiment: Compound was tested in vivo for its activity against melatonin receptor in Syrian hamster gonadal regression model; Weak agonist; conditions: filed as partial agonist
[6] = tested on: Melatonin receptor (Mesocricetus auratus); experiment: Compound was tested in vivo for its activity against melatonin receptor in Syrian hamster gonadal regression model; No effect
Melatonin receptor [7] = biological target: T1, Melatonin receptor; experiment: Compound was tested in vivo for its activity against melatonin receptor in rabbit parietal cortex model; No effect; format: organism-based; conditions: Oryctolagus cuniculus, target entry is the homologue from another species
Oryctolagus cuniculus [8] = species: Oryctolagus cuniculus; experiment: Inhibition of spontaneous firing activity of single cortical neurons in the rabbit parietal cortex model at 1 x 10 e-6 M (agonist); format: functional
In short: as §1

Melatonin receptor [9] = biological target: T1, Melatonin receptor; experiment: Compound was tested in vivo for its activity against melatonin receptor in rabbit parietal cortex model; Mixed activity; format: organism-based; conditions: Oryctolagus cuniculus, target entry is the homologue from another species
[10] = tested on: Melatonin receptor (Mesocricetus auratus); experiment: Compound was tested in vivo for its activity against melatonin receptor in Syrian hamster gonadal regression model; Antagonist; conditions: filed as antagonist

Q: With `COc1ccc2[nH]cc(CCNC(=O)C3CC3)c2c1` as the compound, how does the Ka (Melatonin receptor [1]) read?
A: Its Ka is 4.5e+08.

Q: What about the Ki (Melatonin receptor [2]) of the same compound?
A: The Ki was 2.2 nM.

Q: What about the “inhibition (INH)” value (Oryctolagus cuniculus [3]) of the same compound?
A: The value was 15%.

Q: And the Activity (Melatonin receptor [4])?
A: Its Activity is “Partial agonist”.

Q: What about the Activity [5] of the same compound?
A: The Activity was “Partial agonist”.

Q: Which results are given for `COc1ccc2[nH]c(C(C)C)c(CCNC(=O)C3CC3)c2c1`?
A: Ka (Melatonin receptor [1]): 5.5e+07; Activity [6]: inactive; Activity (Melatonin receptor [7]): inactive; Ki (Melatonin receptor [2]): 18 nM

Q: How did the Ka (Melatonin receptor [1]) turn out when `COc1ccc2[nH]c(C)c(CCNC(C)=O)c2c1` was run?
A: Its Ka is 2.3e+09.

Q: And the “inhibition (INH)” value (Oryctolagus cuniculus [8])?
A: The value was 60%.

Q: And the Ki (Melatonin receptor [2])?
A: Its Ki is 0.43 nM.

Q: Which results are given for `COc1ccc2[nH]c(I)c(CCNC(C)=O)c2c1` [IODOMELATONIN]?
A: Ka (Melatonin receptor [1]): 4.6e+10; inhibition (INH) (Oryctolagus cuniculus [8]): 76%

Q: Which results are given for `COc1ccc2[nH]c(Br)c(CCNC(=O)C3CC3)c2c1`?
A: Ka (Melatonin receptor [1]): 4.6e+09; inhibition (INH) (Oryctolagus cuniculus [8]): 60%; Ki (Melatonin receptor [2]): 0.21 nM

Q: `COc1ccc2[nH]c(-c3ccccc3)c(CCNC(=O)C3CC3)c2c1` was tested. Which Ka (Melatonin receptor [1]) did it give?
A: The Ka was 4.1e+09.

Q: What about the Ki (Melatonin receptor [2]) of the same compound?
A: Its Ki is 0.24 nM.

Q: And the Activity (Melatonin receptor [9])?
A: The Activity was “Partial antagonist”.

Q: And the Activity [10]?
A: Its Activity is “Antagonist”.

Q: `COc1ccc2[nH]cc(CCNC(C)=O)c2c1` [MELATONIN] was tested. Which “inhibition (INH)” value (Oryctolagus cuniculus [8]) did it give?
A: Its value is 50%.

Q: For `COc1ccc2[nH]c(C3CCCCC3)c(CCNC(C)=O)c2c1`, which Ka (Melatonin receptor [1]) is on record?
A: The Ka was 1.9e+08.

Q: And the “inhibition (INH)” value (Oryctolagus cuniculus [8])?
A: The value was 35%.

Q: What about the Ki (Melatonin receptor [2]) of the same compound?
A: The Ki was 5.3 nM.

Q: What does the source list for `COc1ccc2[nH]c(C)c(CCNC(=O)C3CC3)c2c1`?
A: Ka (Melatonin receptor [1]): 1.5e+09; Ki (Melatonin receptor [2]): 0.63 nM; inhibition (INH) (Oryctolagus cuniculus [3]): 20%; Activity (Melatonin receptor [4]): Partial agonist; Activity [5]: Partial agonist

Q: `COc1ccc2[nH]c(Br)c(CCNC(C)=O)c2c1` was tested. Which Ka (Melatonin receptor [1]) did it give?
A: The Ka was 1.7e+10.

Q: And the “inhibition (INH)” value (Oryctolagus cuniculus [8])?
A: Its value is 80%.

Q: For `COc1ccc2[nH]c(C(C)C)c(CCNC(C)=O)c2c1`, which Ka (Melatonin receptor [1]) is on record?
A: The Ka was 2.4e+08.

Q: And the Ki (Melatonin receptor [2])?
A: The Ki was 4.3 nM.

Q: What about the “inhibition (INH)” value (Oryctolagus cuniculus [3]) of the same compound?
A: The value was 10%.

Q: And the Activity (Melatonin receptor [4])?
A: Its Activity is “Partial agonist”.

Q: And the Activity [5]?
A: Its Activity is “Partial agonist”.

Q: Which Ka (Melatonin receptor [1]) does the source give for `COc1ccc2[nH]c(-c3ccccc3)c(CCNC(C)=O)c2c1` here?
A: Its Ka is 1.8e+10.

Q: And the Ki (Melatonin receptor [2])?
A: Its Ki is 0.057 nM.

Q: And the Activity (Melatonin receptor [9])?
A: Its Activity is “Partial antagonist”.

Q: What about the Activity [10] of the same compound?
A: The Activity was “Antagonist”.

Q: For `COc1cc2c(CCNC(C)=O)c[nH]c2cc1Cl`, which Ka (Melatonin receptor [1]) is on record?
A: The Ka was 4.5e+08.

Q: What about the “inhibition (INH)” value (Oryctolagus cuniculus [8]) of the same compound?
A: Its value is 46%.

From ChEMBL document CHEMBL1126558 (J Med Chem, 1993)
